Data: ChEMBL document CHEMBL1142114, “Kaurane diterpenoids from Isodon excisus inhibit LPS-induced NF-kappaB activation and NO production in macrophage RAW264.7 cells” (J Nat Prod, 2007)
pIC50: −log10 of the molar value. The source made the active and inactive calls. The rule behind the calls is not given here.

What was measured:
Format in all cases: functional, cell-based
[1] = tested on: RAW264.7; experiment: Inhibition of NF-kappaB activation in LPS-stimulated RAW264.7 cells after 24 hrs; settings: Mus musculus, RAW264.7, 24 h
Procedure, shortened: (§1)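 RAW264.7 cells transfected with a reporter plasmid carrying eight kappaB elements driving secreted alkaline phosphatase, seeded 5 × 10^4 cells/well. After 3 h at 37 °C, cells were given compound (0.1–10 µM) plus LPS 1 µg/mL for 24 h. SEAP activity was read at 405 nm with p-nitrophenyl phosphate substrate in diethanolamine/MgCl2/L-homoarginine buffer. IC50 is relative to vehicle control, mean ± SD of three experiments.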

[2] = tested on: RAW264.7; experiment: Inhibition of NO production in LPS-stimulated RAW264.7 cells after 24 hrs; settings: Mus musculus, RAW264.7, 24 h
Procedure, shortened: (§2)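 RAW264.7 cells (1 × 10^5/well) were stimulated with LPS 1 µg/mL for 24 h with or without compound (0.1, 0.3, 1, 3, 10 µM). Nitrite in the culture supernatant was measured with Griess reagent. The remaining cells were checked for viability by MTT. IC50 is relative to vehicle control, mean ± SD of three separate experiments.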

[3] = tested on: RAW264.7; experiment: Inhibition of NF-kappaB activation in LPS-stimulated RAW264.7 cells at 10 uM after 24 hrs; settings: Mus musculus; procedure, shortened: as §1
[4] = tested on: RAW264.7; experiment: Inhibition of NO production in LPS-stimulated RAW264.7 cells at 10 uM after 24 hrs; settings: Mus musculus; procedure, shortened: as §2

Row | Compound | pIC50 [1] | pIC50 [2] | Activity [3] | Activity [4]
1 | C=C1C(=O)O[C@@H]2C3O[C@]3(C)CC/C=C(\C)CC[C@@H]12 (stereo not given in full) | 5.94 |  |  | 
2 | C=C1C(=O)[C@@]23CC[C@@H]4[C@](C)(CO)[C@@H](OC(C)=O)CC[C@@]4(C)[C@@H]2[C@@H](O)C[C@@H]1C3 [EXCISUSIN A] | 6.05 | 6.17 |  | 
3 | C=C1C(=O)[C@@]23CC[C@@H]4C(C)(C)[C@@H](OC(C)=O)C[C@H](O)[C@@]4(C)[C@@H]2[C@@H](O)C[C@@H]1C3 [EXCISUSIN B] | 6.59 | 6.25 |  | 
4 | C=C1[C@@H]2C[C@H](O)[C@H]3[C@]4(C)CC[C@@H](O)[C@@](C)(COC(C)=O)[C@H]4CC[C@]3(C2)[C@@H]1O [EXCISUSIN C] | < 5.00 | < 5.00 | inactive | inactive
5 | C=C1C(=O)[C@]23C[C@H]1C[C@H](OC(C)=O)[C@H]2[C@@]1(C)[C@H]([C@@H](O)C3)C(C)(C)[C@@H](O)C[C@@H]1O [EXCISUSIN D] | 5.49 | 5.54 |  | 
6 | C=C1C(=O)[C@@]23CC[C@H]4[C@@](C)(CCC(=O)[C@@]4(C)COC(C)=O)[C@@H]2[C@@H](O)C[C@@H]1C3 [EXCISUSIN E] | 5.99 | 5.87 |  | 
7 | C=C1C(=O)[C@]23C[C@H]1C[C@H](O)[C@H]2[C@]1(C)CC[C@H](OC(C)=O)C(C)(C)[C@H]1[C@@H](O)C3 [INFLEXANIN A] | 6.40 | 6.20 |  | 
8 | C=C1C(=O)[C@]23C[C@H]1C[C@H](O)[C@H]2[C@@]1(C)[C@H]([C@@H](O)C3)C(C)(C)[C@@H](OC(C)=O)C[C@@H]1O [INFLEXANIN B] | 5.74 | 5.60 |  | 
9 | C=C1[C@@H]2C[C@H](OC(C)=O)[C@@H]3[C@](C2)(C[C@H](O)[C@@H]2C(C)(C)[C@@H](OC(C)=O)C[C@H](O)[C@]23C)[C@@H]1O [INFLEXARABDONIN A] | < 5.00 | < 5.00 | inactive | inactive
10 | C=C1C(=O)[C@@]23CC[C@@H]4C(C)(C)[C@@H](OC(C)=O)C[C@H](O)[C@@]4(C)[C@@H]2[C@@H](OC(C)=O)C[C@@H]1C3 [INFLEXARABDONIN G] | 6.62 | 6.32 |  | 
11 | C=C1C(=O)[C@]23C[C@H]1C[C@H](O)[C@H]2[C@]1(C)CCC(=O)C(C)(C)[C@H]1[C@@H](O)C3 [INFLEXARABDONIN I] | 5.94 | 5.91 |  | 
12 | C=C1C(=O)[C@]23C[C@H]1C[C@H](OC(C)=O)[C@H]2[C@@]1(C)[C@H]([C@@H](O)C3)C(C)(C)[C@@H](OC(C)=O)C[C@@H]1O [INFLEXINOL] | 6.36 | 6.03 |  | 
13 | C=C1C(=O)[C@@]23CC(=O)[C@@H]4C(C)(C)[C@@H](OC(C)=O)C[C@H](O)[C@@]4(C)[C@@H]2[C@@H](OC(C)=O)C[C@@H]1C3 [INFLEXIN] | 6.64 | 6.16 |  | 
14 | N=C(N)NN [PIMAGEDINE] |  | 4.49 |  | 
